Experimental data as given in ChEMBL document CHEMBL4376875, “Synthesis and Biological Evaluation of B-Cell Lymphoma 6 Inhibitors of N-Phenyl-4-pyrimidinamine Derivatives Bearing Potent Activities against Tumor Growth” (J Med Chem, 2020).
Calls of active or inactive are those of the source. The calls are words filed in the database; no cut-off is given here.

Assays:
Toledo = assay: Effect on CD69 mRNA expression in BCL6-negative human Toledo cells at 1.25 to 5 uM incubated for 24 hrs by RT-PCR analysis; assay type: functional, cell-based
Outline: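 Toledo cells (BCL6-independent) were exposed to 1.25, 2.50 or 5.00 μM for 24 h, then mRNA was collected. Target-gene transcripts were quantified by real-time quantitative PCR against vehicle control.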

PNT1A = assay: Cytotoxicity against human PNT1A cells assessed as reduction in cell viability incubated for 72 hrs by CCK8 assay
SUD4 [1] = assay: Induction of apoptosis in human SUDHL4 cells assessed as late apoptotic cells at 1.25 uM incubated for 48 hrs by annexin V-FITC and propidium iodide staining based flow cytometry analysis (reference value: 1.39%); assay type: functional
SUD4 [2] = assay: Induction of apoptosis in human SUDHL4 cells assessed as late apoptotic cells at 2.5 uM incubated for 48 hrs by annexin V-FITC and propidium iodide staining based flow cytometry analysis (reference value: 1.39%); assay type: functional
SUD4 [3] = assay: Induction of apoptosis in human SUDHL4 cells assessed as early apoptotic cells at 1.25 uM incubated for 48 hrs by annexin V-FITC and propidium iodide staining based flow cytometry analysis (reference value: 2.62%); assay type: functional
SUD4 [4] = assay: Induction of apoptosis in human SUDHL4 cells incubated for 48 hrs by annexin V-FITC and propidium iodide staining based flow cytometry analysis; assay type: functional, cell-based
[5] = Toxicity in SCID mouse xenografted with human SUDHL4 cells assessed as reduction in body weight at 5 to 10 mg/kg, iv administered 3 days once for 15 days and measured every 3 days; assay type: organism-based; details: in vivo
Outline: (§1)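 Male SCID mice, 6 weeks old, received 1 × 10⁷ SUDHL4 cells s.c. At about 100 mm³, mice were randomized (n = 7) to vehicle (20% 2-hydroxypropyl-β-cyclodextrin) or 5 or 10 mg/kg every 3 days i.v. for 15 days. Body weight and caliper volume (L × W² × 0.52) were recorded every 3 days. At sacrifice, tissues were fixed in 4% paraformaldehyde and paraffin-embedded for H&E or Ki67 IHC. Tumor mRNA was assayed by qPCR.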

[6] = Toxicity in SCID mouse xenografted with human SUDHL4 cells assessed as adverse effect on heart morphology at 5 to 10 mg/kg, iv administered 3 days once for 15 days by H and E staining analysis; assay type: organism-based; details: in vivo; outline: as §1
[7] = Toxicity in SCID mouse xenografted with human SUDHL4 cells assessed as adverse effect on spleen morphology at 5 to 10 mg/kg, iv administered 3 days once for 15 days by H and E staining analysis; assay type: organism-based; details: in vivo; outline: as §1
[8] = Toxicity in SCID mouse xenografted with human SUDHL4 cells assessed as adverse effect on kidney morphology at 5 to 10 mg/kg, iv administered 3 days once for 15 days by H and E staining analysis; assay type: organism-based; details: in vivo; outline: as §1
SUD4 [9] = assay: Antitumor activity against human SUDHL4 cells xenografted in SCID mouse assessed as reduction in Ki67 expression in tumor at 5 mg/kg, iv administered 3 days once for 15 days by Ki67-staining based immunohistochemistry; assay type: functional, organism-based; outline: as §1
Mus musculus [10] = assay: Upregulation of CD69 mRNA expression in SCID mouse xenografted with human SUDHL4 cells at 5 to 10 mg/kg, iv administered 3 days once for 15 days by qPCR analysis; assay type: functional, organism-based; outline: as §1
Mus musculus [11] = assay: Upregulation of CXCR4 mRNA expression in SCID mouse xenografted with human SUDHL4 cells at 5 to 10 mg/kg, iv administered 3 days once for 15 days by qPCR analysis; assay type: functional, organism-based; outline: as §1
Mus musculus [12] = assay: Upregulation of ATR mRNA expression in SCID mouse xenografted with human SUDHL4 cells at 5 to 10 mg/kg, iv administered 3 days once for 15 days by qPCR analysis; assay type: functional, organism-based; outline: as §1
[13] = Metabolic stability in human liver microsomes assessed as half life; assay type: ADME, Microsome
Outline: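 Incubation with human liver microsomes. Intrinsic clearance was scaled to liver using 45 mg microsomal protein per g liver and 20 g liver per kg body weight. Half-life was also determined.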

SUD4 [14] = assay: Antiproliferative activity against human SUDHL4 cells assessed as living cells and S phase cells at 1.25 uM incubated for 48 hrs by Edu based flow cytometry analysis (reference value: 48.3%)

COc1cc(Nc2nc(N3C[C@@H](C)N[C@@H](C)C3)ncc2F)ccc1NC(=O)c1ccc(C2=CCCC2)s1
Activity (Toledo): inactive | IC50 (PNT1A): 8.13 µM | Activity (SUD4 [1]): 12.5% | Activity (SUD4 [2]): 67.3% | Activity (SUD4 [3]): 3.57% | Activity (SUD4 [4]): Dose-dependent effect | Activity [5]: Non-Toxic | Activity [6]: Non-Toxic | Activity [7]: Non-Toxic | Activity [8]: Non-Toxic | Activity (SUD4 [9]): Active | Activity (Mus musculus [10]): Active | Activity (Mus musculus [11]): Active | Activity (Mus musculus [12]): Active | half-life [13]: > 1 h | Activity (SUD4 [14]): 12.5%
